# Source: PubChem (several laboratories)
# A selection: hits, their analogues and other compounds. The true share with any hit is near 2.3%.
# Arrestin-AP2 inh = inhibitors of human beta-arrestin and AP2 interaction. FITC-arrestin peptide / GST-AP2 beads, flow cytometry; AP2 beta2 appendage carries R879A mutation. inhibition, % at 10 µM. 0.31% of 340,000 active. AID 504490;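 active means inhibition above a set limit, near 3 SD of compounds lacking own fluorescence, cut at about 54% in these data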;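 further: plate controls were DMSO wells for no effect and 5 µM unlabelled arrestin peptide for full effect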
#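 Measured by: flow cytometry, FL1 (488/535 nm); Material: AP2 appendage R879A on GSH beads; Evaluation: percent response; Timing: pre-incubation 12 min, peptide binding 1 h, room temperature; Also added: 50 nM FITC-arrestin peptide; Medium: PBS with 0.05% Tween 20 and 0.1% BSA.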
# PfHsp90 yeast 2 = reduces growth (ATP signal) of yeast expressing P. falciparum Hsp90; S. cerevisiae expressing PfHsp90, BacTiter-Glo ATP, 48 h; yeast lacking PDR1 and PDR3 efflux regulators; inhibition, % at 9.4 µM; 0.32% of 310,000 active; AID 504621;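 active means every replicate shows inhibition above about 80%, whatever the replicate mean, limit read from the data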;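 further: 0% = DMSO neutral controls and 100% = 20 µM radicicol positive controls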
# PAX8 reporter = inhibitors of PAX8 transcriptional activity in RMG-I cells | AID 652154 | 1.2% of 360,000 active | RMG-I TPO-luciferase reporter, SteadyGlo, 24 h | inhibition, % at 12.6 µM;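 active means mean replicate inhibition at least 60% with every replicate also reaching 60%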;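 further: luciferase light reporting Pax8 driven TPO promoter activity; plate controls were median of neutral control wells for no effect and mitoxantrone controls for full effect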
# Glyco luc inh = N-linked glycosylation inhibition | D54 ERlucT glycosylation luciferase reporter, 24 h; percent of 100 nM tunicamycin response | reporter increase, % at 12.5 µM | 0.23% of 360,000 active;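 active means mean luciferase reporter signal, scaled so untreated is 0 and the glycosylation-blocking control 100, at or above a set limit in every replicate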;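 further: luciferase carries N-glycosylation sites so blocking glycosylation raises the light; 0% = median of neutral control wells and 100% = median of 100 nM tunicamycin wells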
# HIV Env fusion = blocks HIV Env-driven cell-cell fusion | HeLa-JRFL Env/CEM21 cell fusion, luciferase | inhibition, % at 12.3 µM | 1.1% of 360,000 active | AID 651610;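 active means mean replicate inhibition score of at least 50 and every replicate individually at or above 50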;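 further: 0% = plate neutral controls and 100% = maraviroc near 300 nM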
# Rtt109 Vps75 = C. albicans Rtt109 histone acetyltransferase inhibition; purified Rtt109/Vps75, ThioGlo CoA-SH fluorescence, 4 h; AID 540336; 0.16% of 330,000 active; Q5AAJ8; inhibition, % at 34.9 µM;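 active means inhibition of at least 50% in every replicate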
# Target sequence (Q5AAJ8 whole entry, looked up): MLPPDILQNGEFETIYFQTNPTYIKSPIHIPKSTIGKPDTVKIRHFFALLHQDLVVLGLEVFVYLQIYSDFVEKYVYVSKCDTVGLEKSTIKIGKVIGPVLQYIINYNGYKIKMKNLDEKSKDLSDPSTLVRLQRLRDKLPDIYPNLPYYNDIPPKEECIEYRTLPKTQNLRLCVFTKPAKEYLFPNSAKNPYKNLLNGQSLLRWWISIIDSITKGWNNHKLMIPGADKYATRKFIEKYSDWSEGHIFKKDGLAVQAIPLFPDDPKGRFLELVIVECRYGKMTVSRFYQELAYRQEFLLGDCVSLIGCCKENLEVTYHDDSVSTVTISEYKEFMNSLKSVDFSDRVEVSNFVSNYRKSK
# Active calls of the source: *; . = no result shown; [ ] = remark or other dose.
SMILES,Arrestin-AP2 inh,PfHsp90 yeast 2,PAX8 reporter,Glyco luc inh,HIV Env fusion,Rtt109 Vps75
O=C(CCN1CCCCC1)NCC[C@H]1CC[C@@H](NC(=O)Cc2cccnc2)[C@H](CO)O1,.,.,2,.,2[16.7 µM],.
COc1ccc(CNC(=O)N(C)C[C@@H]2OCc3ccccc3-c3c(n(C)c4ccccc34)C(=O)N([C@@H](C)CO)C[C@H]2C)cc1,.,.,2,.,38[16.7 µM],.
C[C@@H]1CN([C@H](C)CO)C(=O)c2cccc(NS(=O)(=O)c3ccc(Cl)cc3)c2O[C@H]1CN(C)CC1CCCCC1,.,.,3,.,88*[16.7 µM],.
CC(C)(C)c1nnc(NC(=O)Cc2ccccc2[N+](=O)[O-])s1,5,10,7,1,7,-12
COc1cc(NC2c3ccccc3C(=O)N2Cc2ccccc2Cl)cc(OC)c1OC (centres undefined),-14,-6,3,2,50,-2
COc1ccc(N(C(=O)c2ccncc2)S(=O)(=O)c2ccccc2)cc1,3,194*,12,-1,-14,-9
O=C(C1=C(O)C(=O)N(CCCn2ccnc2)C1c1ccccc1)c1ccco1 (centres undefined),35,-2,.,2,.,-6
C[C@@H]1CCCCO[C@@H](CN(C)S(=O)(=O)c2cccs2)[C@@H](C)CN([C@@H](C)CO)C(=O)c2cc(NC(=O)c3ccncc3)ccc2O1,.,.,1,.,-23[16.7 µM],.
CC(=O)c1cccc([N+](=O)[O-])c1,-23,41,.,0,.,-12
C=CCN1C(=O)[C@]2(CCS(=O)(=O)c3ccccc3)N=C(c3ccc(OCCCO)cc3)O[C@@H]2c2ccccc21,.,.,7,.,-4[16.7 µM],.
CCNC(=O)[C@H]1[C@H](CO)[C@H]2Cn3c(ccc(C4=CCCC4)c3=O)[C@@H]1N2Cc1ccccc1,.,.,4,.,.,.
O=C(Nc1ccccc1)Nc1ccc2c(c1)[C@@H]1C[C@@H](CC(=O)N3CCOCC3)O[C@H](CO)[C@@H]1O2,.,.,-6,.,12[16.7 µM],.
C[C@@H]1CCCCO[C@@H](CN(C)CC2CCCCC2)[C@@H](C)CN([C@@H](C)CO)C(=O)c2cc(NS(=O)(=O)c3ccc(F)cc3)ccc2O1,.,.,72*,.,6[16.7 µM],.
COc1cccc(CNc2nc3cc(-c4ccc(OC)c(OC)c4)sc3c(=O)n2C)c1,.,.,12,-5,60*,.
C[C@H](CO)N1C[C@H](C)[C@@H](CN(C)C(=O)Nc2ccc(F)cc2)Oc2ccc(NS(=O)(=O)c3cccs3)cc2CC1=O,.,.,12,.,-2[16.7 µM],.
C[C@@H]1CN([C@H](C)CO)C(=O)c2cc(NS(=O)(=O)c3ccc(Cl)cc3)ccc2O[C@@H](C)CCCCO[C@@H]1CN(C)C(=O)C1CCCCC1,.,.,64*,.,-53[16.7 µM],.
CO[C@@H]1CN(C)C(=O)c2ccc(NC(=O)C3CC3)cc2OC[C@@H](C)N(Cc2cccc(F)c2)C[C@@H]1C,.,.,16,.,-13[16.7 µM],.
O=C(Nc1cccc(F)c1)N[C@@H]1CC[C@H](CCNS(=O)(=O)c2cccc(Cl)c2)O[C@@H]1CO,.,.,-18,.,80*[16.7 µM],.
Cn1c(N)c(C(=O)COC(=O)c2cc(S(=O)(=O)N3CCOCC3)ccc2F)c(=O)n(C)c1=O,0,-2,7,50*,.,-3
C[C@@H]1CCCCO[C@H](CN(C)Cc2ccccc2)[C@H](C)CN([C@@H](C)CO)C(=O)c2cc(NC(=O)Nc3ccc(C(F)(F)F)cc3)ccc2O1,.,.,115*,.,42[16.7 µM],.
Brc1csc(/C=N/Nc2nc3ccccc3s2)c1,2,15,.,-9,-425,-6
COCCN1C=C2C(=O)C(C)(OC(=O)CCC(=O)OC)C(=O)C(Br)=C2C=C1c1ccc(OC)cc1 (centres undefined),25,5,.,0,.,3
COc1ccc(/C(C)=N/NC(=O)c2cccc(S(=O)(=O)N3CCCC3)c2)c(O)c1,1,2,66*,-9,82*,-50
O=C(C[C@H]1C[C@H]2c3cc(NC(=O)c4cccnc4)ccc3O[C@H]2[C@H](CO)O1)NCc1ccccn1,.,.,-6,.,0[16.7 µM],.
COc1cc(OC)nc(Nc2nc(C(N)COCc3ccccc3)cs2)n1 (centres undefined),.,.,11,3,97*,.
SMILES,Arrestin-AP2 inh,PfHsp90 yeast 2,PAX8 reporter,Glyco luc inh,HIV Env fusion,Rtt109 Vps75
C[C@@H]1CN([C@@H](C)CO)C(=O)Cc2cc(NS(=O)(=O)c3ccc(F)cc3)ccc2O[C@H]1CN(C)Cc1ccc(C(=O)O)cc1,.,.,-10,.,.,.
COc1ccc(CN(C)C[C@H]2Oc3ccc(NC(=O)Cc4ccccc4)cc3CC(=O)N([C@H](C)CO)C[C@H]2C)cc1,.,.,6,.,-7[16.7 µM],.
COc1cccc(S(=O)(=O)N[C@@H]2CC[C@@H](CC(=O)NCc3ccccc3)O[C@H]2CO)c1,.,.,-5,.,-6[16.7 µM],.
Cc1cc(NC(=O)CCC(=O)N(C2CC2)C2(C(=O)NC3CCCC3)CCC(C)CC2)no1 (centres undefined),13,11,22,0,100*,2
COc1ccccc1S(=O)(=O)N(C)C[C@@H]1Oc2cc(C#CCC3CCCC3)ccc2S(=O)(=O)N([C@H](C)CO)C[C@@H]1C,.,.,64*,.,30[16.7 µM],.
CCOC(=O)C1=Nc2cccc3c(O)ccc1c23,.,.,-17,.,-10,.
C=CCC[C@H](Cc1ccc(F)cc1)C(=O)O[C@H](CNC(=O)[C@@H](CC=C)CC(=O)N(CCO)Cc1ccccc1)c1ccccc1,4,-3,47,-4,129*,-4
C/C=C/c1cnc2c(c1)C(=O)N([C@@H](C)CO)C[C@H](C)[C@H](CN(C)S(=O)(=O)c1ccc(F)cc1)O2,.,.,.,.,7[16.7 µM],.
CC(NC(=O)CN(C)CC(=O)Nc1ccc(Cl)c(C(F)(F)F)c1)c1ccccc1 (centres undefined),5,-4,13,-1,103*,1
CC1(c2nnc(Cc3ccccc3)o2)CC(c2ccccc2[N+](=O)[O-])=NO1 (centres undefined),5,108*,.,2,.,10
Cc1noc(C)c1S(=O)(=O)Nc1ccc2c(c1)C(=O)N([C@H](C)CO)C[C@H](C)[C@@H](CN(C)S(=O)(=O)c1ccc(Cl)cc1)OCCCC[C@H](C)O2,.,.,54,.,-24[16.7 µM],.
C[C@H]1CN([C@@H](C)CO)S(=O)(=O)c2ccc(-c3ccccc3)cc2O[C@@H]1CN(C)S(C)(=O)=O,.,.,.,.,20[16.7 µM],.
O=S(=O)(c1ccc(Cl)cc1)N1CCC(n2cnc3cc(C(F)(F)F)ccc32)CC1,3,.,.,-5,64*,20
C[C@@H]1CCCCO[C@H](CN(C)C(=O)Nc2ccc3c(c2)OCO3)[C@@H](C)CN([C@H](C)CO)C(=O)c2cc(NS(=O)(=O)c3cn(C)cn3)ccc2O1,.,.,-9,.,16[16.7 µM],.
CCCCCCCCn1ccc(=N)cc1,2,3,7,1,21,-3
Cc1noc(C)c1S(=O)(=O)N(C)C[C@H]1Oc2ccc(NC(=O)C3CCCCC3)cc2CC(=O)N([C@H](C)CO)C[C@H]1C,.,.,.,.,1[16.7 µM],.
